Results on 15 molecules are retold here after ChEMBL document CHEMBL1158102, “Biologically active triterpenoid saponins from Acanthopanax senticosus” (J Nat Prod, 2006).

Activity calls are given as the source filed them. The calls are words filed in the database; no cut-off is given here.

The target in the test is T1, Pancreatic triacylglycerol lipase (Homo sapiens) (UniProt P16233).
T1 sequence (whole entry): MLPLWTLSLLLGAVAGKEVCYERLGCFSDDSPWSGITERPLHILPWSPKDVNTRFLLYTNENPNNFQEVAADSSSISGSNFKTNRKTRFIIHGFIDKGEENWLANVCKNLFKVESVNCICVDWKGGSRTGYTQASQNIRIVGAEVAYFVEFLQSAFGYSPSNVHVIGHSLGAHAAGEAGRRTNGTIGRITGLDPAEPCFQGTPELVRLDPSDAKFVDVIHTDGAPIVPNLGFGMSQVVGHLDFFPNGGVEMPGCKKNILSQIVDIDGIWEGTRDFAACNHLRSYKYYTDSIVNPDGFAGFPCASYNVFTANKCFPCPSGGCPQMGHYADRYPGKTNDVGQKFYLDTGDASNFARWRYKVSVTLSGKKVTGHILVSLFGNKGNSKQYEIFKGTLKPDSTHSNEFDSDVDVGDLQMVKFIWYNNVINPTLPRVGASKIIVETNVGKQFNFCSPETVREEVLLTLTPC
The experiment in a line: Inhibition of pancreatic lipase assessed as umoles of oleic acic released per millimiter of triolein per hour at 1 mg/mL. Summed up: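 Lipase activity measured as rate of oleic acid release from triolein. Substrate: sonicated triolein, phosphatidylcholine and taurocholic acid in 0.1 M TES buffer pH 7.0 with 0.1 M NaCl. Incubated with pancreatic lipase (10 units) and sample for 30 min at 37 °C. Free fatty acids extracted, converted to copper salts, reacted with bathocuproine, absorbance read at 480 nm. Means ± SEM of three experiments.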

Turning to `C=C1CC[C@]2(C(=O)O[C@@H]3O[C@H](CO[C@@H]4O[C@H](CO)[C@@H](O[C@@H]5O[C@@H](C)[C@H](O)[C@@H](O)[C@H]5O)[C@H](O)[C@H]4O)[C@@H](O)[C@H](O)[C@H]3O)CC[C@]3(C)C(=CC[C@H]4[C@H]3CC[C@H]3C(C)(C)[C@@H](O[C@@H]5OC[C@H](O)[C@H](O)[C@H]5O[C@@H]5O[C@@H](C)[C@H](O)[C@@H](O)[C@H]5O)CC[C@]43C)[C@@H]2C1`, the outcome was inactive.

On to `C[C@@H]1O[C@@H](O[C@H]2[C@H](O[C@H]3CC[C@]4(C)[C@H]5CC=C6[C@@H]7CC(C)(C)CC[C@]7(C(=O)O[C@@H]7O[C@H](CO[C@@H]8O[C@H](CO)[C@@H](O[C@@H]9O[C@@H](C)[C@H](O)[C@@H](O)[C@H]9O)[C@H](O)[C@H]8O)[C@@H](O)[C@H](O)[C@H]7O)CC[C@@]6(C)[C@]5(C)CC[C@H]4C3(C)C)OC[C@H](O)[C@@H]2O)[C@H](O)[C@H](O)[C@H]1O`, for which the result was inactive.

For orientation: inhibition means the drop in the measured response relative to a control, in per cent. For the molecule `C=C(C)[C@@H]1CC[C@]2(C(=O)O[C@@H]3O[C@H](CO[C@@H]4O[C@H](CO)[C@@H](O[C@@H]5O[C@@H](C)[C@H](O)[C@@H](O)[C@H]5O)[C@H](O)[C@H]4O)[C@@H](O)[C@H](O)[C@H]3O)CC[C@]3(C)[C@H](CC[C@@H]4[C@@](C)(CCC(=O)O)[C@H](C(=C)C)CC[C@]43C)[C@@H]12`, the inhibition was found to be 44.6%.

In the case of `C=C1CC[C@]2(C(=O)O[C@@H]3O[C@H](CO[C@@H]4O[C@H](CO)[C@@H](O[C@@H]5O[C@@H](C)[C@H](O)[C@@H](O)[C@H]5O)[C@H](O)[C@H]4O)[C@@H](O)[C@H](O)[C@H]3O)CC[C@]3(C)C(=CC[C@H]4[C@H]3CC[C@H]3C(C)(C)[C@@H](O[C@@H]5OC[C@H](O)[C@H](O)[C@H]5O[C@@H]5O[C@H](CO)[C@@H](O)[C@H](O)[C@H]5O)CC[C@]43C)[C@@H]2C1`, the outcome was inactive.

As to `C=C1CC[C@]2(C(=O)O[C@@H]3O[C@H](CO[C@@H]4O[C@H](COC(C)=O)[C@@H](O[C@@H]5O[C@@H](C)[C@H](O)[C@@H](O)[C@H]5O)[C@H](O)[C@H]4O)[C@@H](O)[C@H](O)[C@H]3O)CC[C@]3(C)C(=CC[C@H]4[C@H]3CC[C@H]3C(C)(C)[C@@H](O[C@@H]5OC[C@H](O)[C@H](O)[C@H]5O)CC[C@]43C)[C@@H]2C1`, the inhibition is -46.7%.

`C=C1CC[C@]2(C(=O)O[C@@H]3O[C@H](CO[C@@H]4O[C@H](COC(C)=O)[C@@H](O[C@@H]5O[C@@H](C)[C@H](O)[C@@H](O)[C@H]5O)[C@H](O)[C@H]4O)[C@@H](O)[C@H](O)[C@H]3O)CC[C@]3(C)C(=CC[C@H]4[C@H]3CC[C@H]3C(C)(C)[C@@H](O[C@@H]5OC[C@H](O)[C@H](O)[C@H]5O[C@@H]5O[C@@H](C)[C@H](O)[C@@H](O)[C@H]5O)CC[C@]43C)[C@@H]2C1`: the inhibition was -80.5%.

`C[C@@H]1O[C@@H](O[C@H]2[C@H](O[C@H]3CC[C@]4(C)[C@H]5CC=C6[C@@H]7CC(C)(C)CC[C@]7(C(=O)O[C@@H]7O[C@H](CO[C@@H]8O[C@H](CO)[C@@H](O[C@@H]9O[C@@H](C)[C@H](O)[C@@H](O)[C@H]9O)[C@H](O)[C@H]8O)[C@@H](O)[C@H](O)[C@H]7O)[C@H](O)C[C@@]6(C)[C@@H]5CC[C@H]4C3(C)C)OC[C@H](O)[C@@H]2O)[C@H](O)[C@H](O)[C@H]1O`: the inhibition came to 38.3%.

In the case of `C=C1CC[C@]2(C(=O)O[C@@H]3O[C@H](CO[C@@H]4O[C@H](COC(C)=O)[C@@H](O[C@@H]5O[C@@H](C)[C@H](O)[C@@H](O)[C@H]5O)[C@H](O)[C@H]4O)[C@@H](O)[C@H](O)[C@H]3O)CC[C@]3(C)C(=CC[C@H]4[C@H]3CC[C@H]3C(C)(C)[C@@H](O[C@@H]5OC[C@H](O)[C@H](O)[C@H]5O[C@@H]5O[C@H](CO)[C@@H](O)[C@H](O)[C@H]5O)CC[C@]43C)[C@@H]2C1`, the result was inactive.

For `C=C(C)[C@@H]1CC[C@]2(C(=O)O[C@@H]3O[C@H](CO[C@@H]4O[C@H](CO)[C@@H](O[C@@H]5O[C@@H](C)[C@H](O)[C@@H](O)[C@H]5O)[C@H](O)[C@H]4O)[C@@H](O)[C@H](O)[C@H]3O)CC[C@]3(C)[C@H](C[C@H]4OC(=O)C[C@@H](O)[C@]5(C)[C@@H]4[C@@]3(C)CC[C@H]5C(=C)C)[C@@H]12`, the inhibition is 56.1%.

Regarding `C=C1CC[C@]2(C(=O)O[C@@H]3O[C@H](CO[C@@H]4O[C@H](CO)[C@@H](O[C@@H]5O[C@@H](C)[C@H](O)[C@@H](O)[C@H]5O)[C@H](O)[C@H]4O)[C@@H](O)[C@H](O)[C@H]3O)CC[C@]3(C)C(=CC[C@H]4[C@H]3CC[C@H]3C(C)(C)[C@@H](O[C@@H]5OC[C@H](O)[C@H](O)[C@H]5O)CC[C@]43C)[C@@H]2C1`, the inhibition is 46.5%.

For `C[C@@H]1O[C@@H](O[C@H]2[C@H](O)[C@@H](O)[C@H](OC[C@H]3O[C@@H](OC(=O)[C@]45CCC(C)(C)C[C@H]4C4=CC[C@@H]6[C@@]7(C)CC[C@H](O[C@@H]8OC[C@H](O)[C@H](O)[C@H]8O)C(C)(C)[C@@H]7CC[C@@]6(C)[C@]4(C)CC5)[C@H](O)[C@@H](O)[C@@H]3O)O[C@@H]2CO)[C@H](O)[C@H](O)[C@H]1O`, the result was inactive.

As for `CC(=O)OC[C@H]1O[C@@H](OC[C@H]2O[C@@H](OC(=O)[C@]34CCC(C)(C)C[C@H]3C3=CC[C@H]5[C@@H](CC[C@H]6C(C)(C)[C@@H](O[C@@H]7OC[C@H](O)[C@H](O)[C@H]7O[C@@H]7O[C@H](CO)[C@@H](O)[C@H](O)[C@H]7O)CC[C@]56C)[C@]3(C)CC4)[C@H](O)[C@@H](O)[C@@H]2O)[C@H](O)[C@@H](O)[C@@H]1O[C@@H]1O[C@@H](C)[C@H](O)[C@@H](O)[C@H]1O`, the result was inactive.

For `C[C@@H]1O[C@@H](O[C@H]2[C@H](O[C@H]3CC[C@]4(C)[C@H]5CC=C6[C@@H]7C[C@](C)(C(=O)O)CC[C@]7(C(=O)O)CC[C@@]6(C)[C@@H]5CC[C@H]4C3(C)C)OC[C@H](O)[C@@H]2O)[C@H](O)[C@H](O)[C@H]1O`, the inhibition was determined as 44.9%.

`CC(=O)OC[C@H]1O[C@@H](OC[C@H]2O[C@@H](OC(=O)[C@]34CCC(C)(C)C[C@H]3C3=CC[C@H]5[C@@H](CC[C@H]6C(C)(C)[C@@H](O[C@@H]7OC[C@H](O)[C@H](O)[C@H]7O[C@@H]7O[C@@H](C)[C@H](O)[C@@H](O)[C@H]7O)CC[C@]56C)[C@]3(C)CC4)[C@H](O)[C@@H](O)[C@@H]2O)[C@H](O)[C@@H](O)[C@@H]1O[C@@H]1O[C@@H](C)[C@H](O)[C@@H](O)[C@H]1O`: the outcome was inactive.

Take `C[C@@H]1O[C@@H](O[C@H]2[C@H](O[C@H]3CC[C@]4(C)[C@H]5CC=C6[C@@H]7C[C@](C)(CO)CC[C@]7(C(=O)O)CC[C@@]6(C)[C@@H]5CC[C@H]4C3(C)C)OC[C@H](O)[C@@H]2O)[C@H](O)[C@H](O)[C@H]1O`: the inhibition came out at 33%.
